Laboratory results as given in ChEMBL document CHEMBL2069213, “Synthesis and evaluation of small libraries of triazolylmethoxy chalcones, flavanones and 2-aminopyrimidines as inhibitors of mycobacterial FAS-II and PknG” (Bioorg Med Chem, 2012).
≈ marks a conversion by molar mass, not a printed value. Calls of active or inactive are those of the source. The rule behind the calls is not given here.

Assays:
[1] = tested on: Mycolicibacterium aurum; test: Inhibition of FAS2 in recombinant Mycobacterium aurum expressing Mycobacterium tuberculosis H37Rv kas operon in fusion Escherichia coli lacZ gene assessed as increase in beta-galactosidase activity at 50 uM incubated for 12 hrs by lacZ reporter gene assay
Outline: (§1)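 Cells washed, sonicated in PBS pH 7.2; equal Bradford-quantified protein incubated with ONPG (4 mg/ml) 30 min at 37 °C, stopped with Na2CO3, read at 410 nm. Triplicates, experiment repeated twice; isoniazid positive control.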

[2] = tested on: Mycolicibacterium aurum; test: Growth inhibition of Mycobacterium aurum expressing Mycobacterium tuberculosis H37Rv kas operon in fusion Escherichia coli lacZ gene at 50 uM incubated for 12 hrs; format: functional; conditions: read-out: GI
[3] = Toxicity against macrophages incubated for 48 hrs by resazurin dye reduction assay; format: cell-based, Macrophage
Outline: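 Macrophages from subconfluent monolayers seeded ~1 × 10^6 cells/well in RPMI-1640; compounds 100 to 12.5 µM, 48 h at 37 °C, 5% CO2; resazurin added for 4 h, fluorescence 535/590 nm read against untreated wells as % viability; CC50 taken from viability-versus-concentration plot; triplicates.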

[4] = tested on: Mycolicibacterium aurum; test: Inhibition of FAS2 in recombinant Mycobacterium aurum expressing hsp60 promoter in fusion Escherichia coli lacZ gene assessed as increase in beta-galactosidase activity at 50 uM incubated for 12 hrs by lacZ reporter gene assay
[5] = tested on: Mycolicibacterium aurum; test: Growth inhibition of Mycobacterium aurum expressing Mycobacterium tuberculosis H37Rv kas operon in fusion Escherichia coli lacZ gene at 100 uM incubated for 12 hrs; format: functional; conditions: read-out: GI
[6] = tested on: Mycolicibacterium aurum; test: Inhibition of FAS2 in recombinant Mycobacterium aurum expressing hsp60 promoter in fusion Escherichia coli lacZ gene assessed as increase in beta-galactosidase activity at 100 uM incubated for 12 hrs by lacZ reporter gene assay
[7] = tested on: Mycolicibacterium aurum; test: Inhibition of FAS2 in recombinant Mycobacterium aurum expressing Mycobacterium tuberculosis H37Rv kas operon in fusion Escherichia coli lacZ gene assessed as increase in beta-galactosidase activity at 100 uM incubated for 12 hrs by lacZ reporter gene assay; outline: as §1
[8] = biological target: Serine/threonine-protein kinase PknG (Mycobacterium tuberculosis) (UniProt P9WI73); test: Inhibition of Mycobacterium tuberculosis recombinant PKnG expressed in Escherichia coli BL21 (DE3) cells using myelin basic protein substrate at 3.125 uM by luciferase activity based ADP-Glo-luminescent kinase assay
Serine/threonine-protein kinase PknG (Mycobacterium tuberculosis), sequence (P9WI73 whole entry): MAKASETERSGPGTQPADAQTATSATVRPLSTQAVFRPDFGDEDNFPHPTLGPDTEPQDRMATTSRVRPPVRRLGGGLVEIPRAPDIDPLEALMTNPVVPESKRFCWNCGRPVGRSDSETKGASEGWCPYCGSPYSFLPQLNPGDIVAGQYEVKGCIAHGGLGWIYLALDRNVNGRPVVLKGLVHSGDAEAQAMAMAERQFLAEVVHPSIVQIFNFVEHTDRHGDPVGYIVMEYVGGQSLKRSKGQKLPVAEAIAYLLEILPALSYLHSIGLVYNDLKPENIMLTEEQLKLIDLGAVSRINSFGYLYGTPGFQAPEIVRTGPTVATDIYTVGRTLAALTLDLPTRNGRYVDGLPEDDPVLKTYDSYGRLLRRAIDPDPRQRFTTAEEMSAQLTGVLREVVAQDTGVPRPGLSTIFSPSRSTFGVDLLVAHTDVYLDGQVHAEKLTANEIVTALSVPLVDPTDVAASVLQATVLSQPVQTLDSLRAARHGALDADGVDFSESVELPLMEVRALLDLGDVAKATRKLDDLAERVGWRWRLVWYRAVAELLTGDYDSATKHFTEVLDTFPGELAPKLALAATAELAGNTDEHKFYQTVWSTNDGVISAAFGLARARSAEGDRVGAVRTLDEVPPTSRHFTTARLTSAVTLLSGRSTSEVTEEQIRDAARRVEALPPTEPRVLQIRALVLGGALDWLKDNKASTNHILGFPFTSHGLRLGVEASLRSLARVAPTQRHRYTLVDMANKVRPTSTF
Outline: (§2)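 6-His-PknG from M. tuberculosis genomic DNA cloned into pTriEx4, expressed in E. coli with 0.8 mM IPTG 4 h at 37 °C, purified by Ni2+-NTA then size exclusion. Compounds dissolved in DMSO; assayed with myelin basic protein substrate; ADP formed measured by ADP-Glo luminescence; AX20017 positive control; dose-response series.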

[9] = tested on: Mycobacterium tuberculosis; test: Growth inhibition of Mycobacterium tuberculosis H37Rv; format: functional
[10] = biological target: Serine/threonine-protein kinase PknG (Mycobacterium tuberculosis) (UniProt P9WI73); test: Inhibition of Mycobacterium tuberculosis recombinant PKnG expressed in Escherichia coli BL21 (DE3) cells using myelin basic protein substrate at 50 uM by luciferase activity based ADP-Glo-luminescent kinase assay; outline: as §2
[11] = biological target: Serine/threonine-protein kinase PknG (Mycobacterium tuberculosis) (UniProt P9WI73); test: Inhibition of Mycobacterium tuberculosis recombinant PKnG expressed in Escherichia coli BL21 (DE3) cells using myelin basic protein substrate at 12.5 uM by luciferase activity based ADP-Glo-luminescent kinase assay; outline: as §2
[12] = biological target: Serine/threonine-protein kinase PknG (Mycobacterium tuberculosis) (UniProt P9WI73); test: Inhibition of Mycobacterium tuberculosis recombinant PKnG expressed in Escherichia coli BL21 (DE3) cells using myelin basic protein substrate at 6.25 uM by luciferase activity based ADP-Glo-luminescent kinase assay; outline: as §2
[13] = biological target: Serine/threonine-protein kinase PknG (Mycobacterium tuberculosis) (UniProt P9WI73); test: Inhibition of Mycobacterium tuberculosis recombinant PKnG expressed in Escherichia coli BL21 (DE3) cells using myelin basic protein substrate at 25 uM by luciferase activity based ADP-Glo-luminescent kinase assay; outline: as §2
[14] = biological target: Serine/threonine-protein kinase PknG (Mycobacterium tuberculosis) (UniProt P9WI73); test: Inhibition of Mycobacterium tuberculosis recombinant PKnG expressed in Escherichia coli BL21 (DE3) cells using myelin basic protein substrate at 100 uM by luciferase activity based ADP-Glo-luminescent kinase assay; outline: as §2

## O=C(/C=C/c1ccccc1)c1ccc(OCc2cn(Cc3ccc(Br)cc3)nn2)cc1O
[1]
  inhibition: Active
[2]
  inhibition of growth at 50 µM: 53.8%
[3]
  CC50 at 48 h: 71.7 µM
[4]
  inhibition: inactive
[5]
  inhibition of growth at 100 µM: 85.3%
[6]
  inhibition: inactive
[7]
  inhibition: Active

## O=C(/C=C/c1ccccc1)c1ccc(OCc2cn(Cc3ccccc3)nn2)cc1O
[1]
  inhibition: Active
[2]
  inhibition of growth at 50 µM: 49.9%
[3]
  CC50 at 48 h: 80 µM
[4]
  inhibition: inactive
[5]
  inhibition of growth at 100 µM: 88%
[6]
  inhibition: inactive
[7]
  inhibition: Active

## CCCCCCn1cc(COc2ccc(C(=O)/C=C/c3c(F)cccc3Cl)c(O)c2)nn1
[1]
  inhibition: Active
[2]
  inhibition of growth at 50 µM: 71.6%
[3]
  CC50 at 48 h: > 100 µM
[4]
  inhibition: inactive
[5]
  inhibition of growth at 100 µM: 79.1%
[6]
  inhibition: inactive
[7]
  inhibition: Active

## CCCCCCn1cc(COc2ccc(-c3cc(-c4ccccc4)nc(N)n3)c(O)c2)nn1
[8]
  inhibition: 0%
[9]
  MIC: 50 µg/mL (≈ 112 µM)
[10]
  inhibition: 13%
[11]
  inhibition: 0%
[12]
  inhibition: 0%
[13]
  inhibition: 0%
[14]
  inhibition: 23%

## CC(C)c1ccc(C2CC(=O)c3ccc(OCc4cn(Cc5ccccc5)nn4)cc3O2)cc1 (centres undefined)
[1]
  inhibition: Active
[2]
  inhibition of growth at 50 µM: 54.7%
[3]
  CC50 at 48 h: 23.8 µM
[4]
  inhibition: inactive
[5]
  inhibition of growth at 100 µM: 79.3%
[6]
  inhibition: inactive
[7]
  inhibition: Active

## CCCCCCn1cc(COc2ccc3c(c2)OC(c2ccc(OC)cc2)CC3=O)nn1 (centres undefined)
[1]
  inhibition: Active
[2]
  inhibition of growth at 50 µM: 55.9%
[3]
  CC50 at 48 h: 57.5 µM
[4]
  inhibition: inactive
[5]
  inhibition of growth at 100 µM: 65.7%
[6]
  inhibition: inactive
[7]
  inhibition: Active

## O=C(/C=C/c1c(F)cccc1Cl)c1ccc(OCc2cn(Cc3ccc(Br)cc3)nn2)cc1O
[1]
  inhibition: Active
[2]
  inhibition of growth at 50 µM: 53.1%
[3]
  CC50 at 48 h: 65.8 µM
[4]
  inhibition: inactive
[5]
  inhibition of growth at 100 µM: 83%
[6]
  inhibition: inactive
[7]
  inhibition: Active
